Assay results taken from ChEMBL document CHEMBL4028892, “Discovery of a 1-Methyl-3,4-dihydronaphthalene-Based Sphingosine-1-Phosphate (S1P) Receptor Agonist Ceralifimod (ONO-4641). A S1P1 and S1P5 Selective Agonist for the Treatment of Autoimmune Diseases” (J Med Chem, 2017).
Active and inactive are the calls of the source. The rule behind the calls is not given here.

Key:
[1] = species on record: Homo sapiens; test: Selectivity ratio of EC50 for human S1P3 receptor to EC50 for human S1P1 receptor
Outline: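 Fura2 Ca2+ assay in CHO-K1 cells stably expressing human S1P1 or S1P3. Cells were loaded with 5 μM Fura2-AM in Ham's F12 (10% FBS, 20 mM HEPES pH 7.4, 2.5 mM probenecid) for 60 min at 37 °C, then washed. After a 30 s baseline, compound was added (0.1 nM–30 μM final, DMSO), then 100 nM S1P 5 min later. Ratio read every 3 s (ex 340/380, em 500 nm). Increase ratio (%) = B/A×100 against the DMSO-well S1P peak; EC50 taken from the concentration series; mean of ≥2 data points.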

[2] = target: T1, Sphingosine 1-phosphate receptor 2 (Homo sapiens, UniProt O95136); test: Agonist activity at human S1P2 receptor expressed in CHO-K1 cells assessed as increase in S1P-stimulated calcium influx preincubated for 5 mins followed by S1P stimulation measured every 3 secs by fluorescence method; assay type: functional, cell-based
T1 sequence (O95136 whole entry): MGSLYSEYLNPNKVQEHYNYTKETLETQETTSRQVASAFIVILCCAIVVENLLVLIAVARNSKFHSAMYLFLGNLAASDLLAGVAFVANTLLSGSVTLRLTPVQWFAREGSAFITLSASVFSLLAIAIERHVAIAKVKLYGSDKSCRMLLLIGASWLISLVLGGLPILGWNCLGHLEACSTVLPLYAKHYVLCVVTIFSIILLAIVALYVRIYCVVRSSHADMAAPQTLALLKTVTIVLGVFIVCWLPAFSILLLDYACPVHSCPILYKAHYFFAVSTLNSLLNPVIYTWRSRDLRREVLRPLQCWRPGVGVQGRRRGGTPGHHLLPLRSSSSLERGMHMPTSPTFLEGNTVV

[3] = target: T2, Sphingosine 1-phosphate receptor 1 (Homo sapiens, UniProt P21453); test: Agonist activity at human S1P1 receptor expressed in CHO-K1 cells assessed as inhibition of forskolin-stimulated cAMP accumulation after 30 mins by ELISA; assay type: functional, cell-based
T2 sequence (P21453 whole entry): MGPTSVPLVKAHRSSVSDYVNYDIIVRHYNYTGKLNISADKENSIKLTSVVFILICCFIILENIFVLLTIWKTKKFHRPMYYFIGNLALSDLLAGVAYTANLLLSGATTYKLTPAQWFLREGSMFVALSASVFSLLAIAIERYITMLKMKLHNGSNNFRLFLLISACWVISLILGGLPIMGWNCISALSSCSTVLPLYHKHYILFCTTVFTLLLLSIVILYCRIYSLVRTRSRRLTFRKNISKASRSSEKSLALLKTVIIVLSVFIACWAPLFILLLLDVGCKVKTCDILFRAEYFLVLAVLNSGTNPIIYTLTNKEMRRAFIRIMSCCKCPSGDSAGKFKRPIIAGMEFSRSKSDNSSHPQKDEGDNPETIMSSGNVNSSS

[4] = test system: Mus musculus; test: Decrease in peripheral lymphocyte levels in po dosed BALB/c mouse at 4 hrs by automated hematology analyzer; assay type: functional
Outline: (§1)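 Compound given orally to 6-week-old male BALB/c mice. At 4 or 24 h, blood was taken from the abdominal aorta under ether anaesthesia and lymphocytes counted on an automated haematology analyser. Counts expressed as % of the vehicle-group mean; ED50 is the dose lowering counts to 50%. One experiment, five mice.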

[5] = test system: Mus musculus; test: Decrease in peripheral lymphocyte levels in po dosed BALB/c mouse at 24 hrs by automated hematology analyzer; assay type: functional; outline: as §1
[6] = AUC (infinity) in Crl:CD(SD) rat at 0.1 mg/kg, iv by LC-MS/MS analysis; assay type: ADME, organism-based; set-up: dose 0.1 mg/kg, time infinity, route intravenous; details: in vivo
Outline: (§2)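 Single intravenous or oral dose of 0.1 mg/kg to male Crl:CD(SD) rats and to monkeys. Values are means of three animals with SD.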

[7] = AUC (infinity) in cynomolgus monkey at 0.1 mg/kg, po by LC-MS/MS analysis; assay type: ADME, organism-based, Macaca fascicularis; set-up: dose 0.1 mg/kg, route oral, time infinity; details: in vivo; outline: as §2
[8] = Cmax in cynomolgus monkey at 0.1 mg/kg, po by LC-MS/MS analysis; assay type: ADME, organism-based, Macaca fascicularis; set-up: dose 0.1 mg/kg, route oral; details: in vivo; outline: as §2
[9] = Total clearance in cynomolgus monkey at 0.1 mg/kg, iv by LC-MS/MS analysis; assay type: ADME, organism-based, Macaca fascicularis; details: in vivo; outline: as §2
[10] = Half life in Crl:CD(SD) rat at 0.1 mg/kg, iv by LC-MS/MS analysis; assay type: ADME, organism-based; details: in vivo; outline: as §2
[11] = Half life in cynomolgus monkey at 0.1 mg/kg, iv by LC-MS/MS analysis; assay type: ADME, organism-based, Macaca fascicularis; details: in vivo; outline: as §2
[12] = Half life in cynomolgus monkey at 0.1 mg/kg, po by LC-MS/MS analysis; assay type: ADME, organism-based, Macaca fascicularis; details: in vivo; outline: as §2
[13] = Volume of distribution at steady state in Crl:CD(SD) rat at 0.1 mg/kg, iv by LC-MS/MS analysis; assay type: ADME, organism-based; details: in vivo, read-out: Vdss; outline: as §2
[14] = Volume of distribution at steady state in cynomolgus monkey at 0.1 mg/kg, iv by LC-MS/MS analysis; assay type: ADME, organism-based, Macaca fascicularis; details: in vivo, read-out: Vdss; outline: as §2
[15] = Oral bioavailability in Crl:CD(SD) rat at 0.1 mg/kg by LC-MS/MS analysis; assay type: ADME, organism-based; details: in vivo; outline: as §2
[16] = test system: Rattus norvegicus; test: Antiarthritic activity in bovine type 2 collagen-induced Lewis rat arthritis model at 0.1 mg/kg, po qd administered up to 27 days; assay type: functional, organism-based
Outline: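 Female Lewis rats were immunised with bovine type II collagen in incomplete Freund's adjuvant on days 0 and 7. Compound (0.03 or 0.1 mg/kg) or 0.5% methylcellulose was given orally once daily, days 0–27. Paw oedema/erythema was scored. Groups: n = 9–10 treated/control, normal n = 5. Mean ± SE, Steel test.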

[17] = test system: Cynomolgus monkey; test: Toxicity in unrestrained conscious cynomolgus monkey assessed as decrease in heart rate at 100 mg/kg, po administered as single dose measured after 4 to 24 hrs; assay type: organism-based, Macaca fascicularis; details: in vivo
Outline: (§3)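 Single oral dose of 1, 10 or 100 mg/kg to unrestrained conscious monkeys. Heart rate was followed from 4 to 24 h after dosing and its decrease expressed against the pretreatment value. Plasma concentration was sampled at 4 and 24 h.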

[18] = test system: Cynomolgus monkey; test: Toxicity in unrestrained conscious cynomolgus monkey assessed as decrease in heart rate at 100 mg/kg, po administered as single dose measured at 4 hrs relative to control; assay type: organism-based, Macaca fascicularis; set-up: scale not given: the % may be the effect or the level left; details: in vivo; outline: as §3
[19] = Plasma concentration in unrestrained conscious cynomolgus monkey at 1 mg/kg, po measured at 4 hrs; assay type: ADME, organism-based, Macaca fascicularis; outline: as §3
[20] = Plasma concentration in unrestrained conscious cynomolgus monkey at 10 mg/kg, po measured at 4 hrs; assay type: ADME, organism-based, Macaca fascicularis; outline: as §3
[21] = target: T2, Sphingosine 1-phosphate receptor 1; test: Displacement of [33P]-S1P from human S1P1 receptor expressed in CHO-K1 cells after 60 mins by scintillation counting method; assay type: cell-based
[22] = target: T3, Sphingosine 1-phosphate receptor 1 (Rattus norvegicus, UniProt P48303); test: Displacement of [33P]-S1P from rat S1P1 receptor after 60 mins by scintillation counting method
T3 sequence (P48303 whole entry): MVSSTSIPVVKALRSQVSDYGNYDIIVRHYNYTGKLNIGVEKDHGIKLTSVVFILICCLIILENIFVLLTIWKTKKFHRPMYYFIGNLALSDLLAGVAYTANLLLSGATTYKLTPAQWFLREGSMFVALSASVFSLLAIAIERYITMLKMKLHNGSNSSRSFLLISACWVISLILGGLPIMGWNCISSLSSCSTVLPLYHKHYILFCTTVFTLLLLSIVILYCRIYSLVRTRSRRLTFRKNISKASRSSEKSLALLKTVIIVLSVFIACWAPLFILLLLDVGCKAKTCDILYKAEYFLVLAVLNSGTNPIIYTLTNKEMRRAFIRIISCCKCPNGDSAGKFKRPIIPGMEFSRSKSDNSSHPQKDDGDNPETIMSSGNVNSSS

[23] = target: T3, Sphingosine 1-phosphate receptor 1; test: Agonist activity at rat S1P1 receptor assessed as inhibition of forskolin-stimulated cAMP accumulation after 30 mins by ELISA; assay type: functional
[24] = Cmax in bovine type 2 collagen-induced Lewis rat arthritis model at 0.03 mg/kg, po qd administered up to 27 days; assay type: ADME, organism-based; set-up: dose 0.03 mg/kg, route oral; details: in vivo
[25] = Cmax in bovine type 2 collagen-induced Lewis rat arthritis model at 0.1 mg/kg, po qd administered up to 27 days; assay type: ADME, organism-based; set-up: dose 0.1 mg/kg, route oral; details: in vivo
[26] = target: T1, Sphingosine 1-phosphate receptor 2; test: Displacement of [33P]-S1P from human S1P2 receptor expressed in CHO-K1 cells after 60 mins by scintillation counting method; assay type: cell-based
[27] = target: T4, Sphingosine 1-phosphate receptor 4 (Homo sapiens, UniProt O95977); test: Displacement of [33P]-S1P from human S1P4 receptor expressed in CHO-K1 cells after 60 mins by scintillation counting method; assay type: cell-based
T4 sequence (O95977 whole entry): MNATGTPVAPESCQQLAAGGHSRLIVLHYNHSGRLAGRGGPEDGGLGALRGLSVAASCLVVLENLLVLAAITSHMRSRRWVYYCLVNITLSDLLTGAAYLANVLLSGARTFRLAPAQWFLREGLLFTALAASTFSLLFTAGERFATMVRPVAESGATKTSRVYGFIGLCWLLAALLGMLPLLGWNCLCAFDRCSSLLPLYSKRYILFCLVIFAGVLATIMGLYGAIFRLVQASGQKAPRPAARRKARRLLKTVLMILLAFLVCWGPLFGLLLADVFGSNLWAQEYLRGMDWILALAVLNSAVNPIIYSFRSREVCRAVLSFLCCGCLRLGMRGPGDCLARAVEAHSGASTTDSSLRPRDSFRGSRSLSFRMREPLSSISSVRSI

[28] = target: Sphingosine 1-phosphate receptor 5 (Homo sapiens, UniProt Q9H228); test: Displacement of [33P]-S1P from human S1P5 receptor expressed in CHO-K1 cells after 60 mins by scintillation counting method; assay type: cell-based
Chain of Sphingosine 1-phosphate receptor 5 (Q9H228 whole entry): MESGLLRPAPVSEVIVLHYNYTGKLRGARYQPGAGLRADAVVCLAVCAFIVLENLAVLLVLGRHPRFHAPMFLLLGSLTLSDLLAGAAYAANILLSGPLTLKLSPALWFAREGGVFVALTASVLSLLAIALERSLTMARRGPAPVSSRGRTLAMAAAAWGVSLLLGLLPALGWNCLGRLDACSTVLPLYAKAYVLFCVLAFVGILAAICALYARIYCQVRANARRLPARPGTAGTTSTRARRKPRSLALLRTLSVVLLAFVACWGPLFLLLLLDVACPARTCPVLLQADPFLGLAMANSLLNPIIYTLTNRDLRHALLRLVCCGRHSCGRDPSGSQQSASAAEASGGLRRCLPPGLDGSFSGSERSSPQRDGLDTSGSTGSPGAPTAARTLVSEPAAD

[29] = target: T2, Sphingosine 1-phosphate receptor 1; test: Downregulation of human S1P1 receptor expressed in CHO-K1 cell membranes assessed as concentration required to induce downregulation of receptor by 90% by flow cytometric method; assay type: cell-based

CCCc1ccc(COc2ccc3c(c2)CCC(CN2CC(C(=O)O)C2)=C3C)c(OC)c1
Ratio EC50 [1]: > 30000 | EC50 [2]: > 30000 nM | EC50 [3]: 0.027 nM | ED50 [4]: 0.018 mg/kg | ED50 [5]: 0.029 mg/kg | AUC(0-inf) [6]: 302 ng·h/mL | AUC(0-inf) [7]: 1090 ng·h/mL | Cmax [8]: 28.4 ng/mL | clearance [9]: 1.06 mL/min/kg | half-life [10]: 16 h | half-life [11]: 30 h | half-life [12]: 29 h | Vd [13]: 7.15 L/kg | Vd [14]: 2.66 L/kg | bioavailability [15]: 75.9% | Activity [16]: Active | Activity [17]: Toxic | Activity [18]: 19% | concentration at 4 h [19]: 320 ng/mL | concentration at 4 h [20]: 3570 ng/mL | Ki [21]: 0.626 nM | Ki [22]: 0.772 nM | EC50 [23]: 0.0286 nM | Cmax [24]: 5.76 nM | Cmax [25]: 21.5 nM | Ki [26]: > 5450 nM | Ki [27]: 28.8 nM | Ki [28]: 0.574 nM | Activity [29]: 25 nM
